In the library only some 1.5% were active in any assay of this set; here they are far more common.
ERAP1 HTS inh: human ERAP1 aminopeptidase inhibitors, primary screen, biochemical, single point, plate reader; Endoplasmic reticulum aminopeptidase 1 (Homo sapiens), Q9NZ08; recombinant ERAP1, Leu-AMC fluorescence, 60 min; inhibition, % at 10.7 µM; 340,000 compounds, 0.15% hits; AID 652197, 2013;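 active = mean replicate inhibition of at least 30%, or all replicates individually reaching that 30% level; inactive = mean below 30% and not every replicate reaching it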;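 note: 0% = neutral control wells and 100% = L-leucinethiol positive control wells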
S100A4 inh HTS: inhibitors of S100A4-myosin IIA peptide binding, primary screen, biochemical, fluorescence polarization, TAMRA-MyoIIA peptide | inhibition, % at 10.7 µM | 360,000 compounds, 0.14% hits | Protein S100-A4 (Homo sapiens), P26447;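 active = mean inhibition of at least 70% across replicates, with every replicate also reaching that level; inconclusive = mean inhibition reaches 70% but some replicates fall short; inactive = mean inhibition below 70%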
Target sequence (P26447 whole entry, looked up): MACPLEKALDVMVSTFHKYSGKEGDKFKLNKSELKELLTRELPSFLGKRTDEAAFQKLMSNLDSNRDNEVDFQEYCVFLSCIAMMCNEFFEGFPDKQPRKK
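incubation = readout 5 min after mixing, signal stable up to 60 min | system = S100A4 monomer protein | buffer or medium = HEPES pH 7.2 with CaCl2, KCl, NaCl, DTT, Triton | benchmarks = neutral control DMSO, positive control TFP | also added = fluorescent myosin IIA peptide, 5 nM | compound dosing = one concentration per compound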
AF4-AF9 inh: inhibitors of AF4 peptide binding to AF9, primary screen, biochemical, AlphaScreen, biotin-AF4 peptide, FLAG-AF9, single point; Protein AF-9 (Homo sapiens), P42568; 350,000 compounds, 0.47% hits; inhibition, % at 10 µM; AID 651704, 2012;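 active = every replicate reaching a set inhibition limit, whatever the replicate mean, cut at about 25% in these data; inconclusive = mean inhibition reaches that limit but some replicates miss it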;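 note: 0% = plate neutral control median and 100% = total signal loss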
RAD52 inh: RAD52 DNA annealing inhibitors, primary screen, biochemical, FRET, single point, set 2 | recombinant RAD52 DNA annealing, FRET fluorescence | inhibition, % at 18.7 µM | 360,000 compounds, 0.46% hits | AID 651710, 2012;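 active = every replicate showing at least 50% inhibition; inconclusive = mean inhibition at least 50% but not in every replicate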
Target sequence (P43351 whole entry, looked up): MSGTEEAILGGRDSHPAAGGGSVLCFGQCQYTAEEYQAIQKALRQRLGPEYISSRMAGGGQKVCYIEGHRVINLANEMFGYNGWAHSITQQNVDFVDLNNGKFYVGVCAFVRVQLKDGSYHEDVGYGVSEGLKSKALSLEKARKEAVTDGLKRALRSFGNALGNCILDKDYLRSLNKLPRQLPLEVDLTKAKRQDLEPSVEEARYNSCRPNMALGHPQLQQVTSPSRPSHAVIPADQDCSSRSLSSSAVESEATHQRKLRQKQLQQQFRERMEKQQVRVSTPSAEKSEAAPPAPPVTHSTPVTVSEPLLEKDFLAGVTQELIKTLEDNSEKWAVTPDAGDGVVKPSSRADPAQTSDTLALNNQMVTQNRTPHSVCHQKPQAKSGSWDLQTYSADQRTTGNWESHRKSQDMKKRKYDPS
INS-1E GSIS act: GLuc luminescence reporter in INS-1E cells, primary screen for activators of glucose-dependent secretion of insulin; 370,000 compounds, 0.61% hits; activation, % at 16.6 µM; INS-1E GLuc reporter insulin secretion, 2-3 h;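 active = lowest replicate activation of at least 40%, so every replicate reaches that level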;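 note: 0% = median of neutral control wells and 100% = median of IBMX positive control wells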
* hit, by the source's call; i = inactive; ? = inconclusive; nt = no result given; ! = not confirmed by another sample.

SMILES	ERAP1 HTS inh	S100A4 inh HTS	AF4-AF9 inh	RAD52 inh	INS-1E GSIS act
COc1ccccc1N1C(=S)NC2CS(=O)(=O)CC21 (stereo not given)	0	-2	-1	-5	nt
CC(=O)c1c(C)oc2ccc(NS(=O)(=O)c3ccc(F)cc3C)cc12	1	4	-6	1	223*
COc1ccc(CCN(C)C(=O)COc2cccc(-n3cnnn3)c2)cc1OC	-2	6	-1	10	83*
C[C@@H]1CN(C)C(=O)c2ccccc2O[C@H]1CN(C)S(C)(=O)=O	nt	nt	nt	nt	0
O=C([C@H]1[C@H](CO)[C@H]2Cn3c(cccc3=O)[C@@H]1N2CC1CCCC1)N1CCOCC1	3	4	-1	-2	11
O=S(=O)(c1ccccc1)N1C[C@@H]2N[C@H](C1)C2c1ccc(-c2ccc(F)cc2)cc1 (stereo not given in full)	1	-8	-6	66*!	5
Cn1cccc1/C=N/NC(=O)c1cc(-c2cccs2)nc2ccccc12	-1	2	32*	-7	1
O=C(Nc1nnc(-c2ccc(F)cc2)s1)Nc1ccccc1F	2	4	0	-8	14
COc1ccc(C(=O)c2ccc(Br)cc2)cc1	nt	nt	nt	nt	84*
C[C@@H]1CN(C)C(=O)Cc2cc(NS(C)(=O)=O)ccc2O[C@@H]1CN(C)S(C)(=O)=O	nt	nt	nt	nt	-4
CCOc1ncnc2c1oc1nc(CC(C)C)c3c(c12)CC(C)(C)OC3	2	-6	-8	-5	10
COc1ccc(NC(=O)N(C)C[C@H]2Oc3c(NS(=O)(=O)c4ccccc4)cccc3C(=O)N([C@H](C)CO)C[C@H]2C)cc1	nt	nt	nt	nt	-1
CO[C@H]1CN(C)C(=O)c2ccc(NC(C)=O)cc2OC[C@H](C)N(C(=O)c2cccnc2)C[C@@H]1C	0	16	1	-34	0
O=C(Nc1ccccc1C(=O)N/N=C/c1ccccc1)c1ccco1	2	3	6	-4	93*
COc1ccc(OCC(=O)N2CCN(S(=O)(=O)c3ccc(Cl)s3)CC2)cc1	0	144*	0	-13	2
C[C@H](CO)N1C[C@H](C)[C@H](CN(C)Cc2ccc(C(=O)O)cc2)OCCCC[C@H](C)Oc2ccc(NC(=O)c3ccncc3)cc2C1=O	1	-1	-2	101*	6
CCN1CCCC(NC(=O)c2scc3c2CCCC3)C1 (stereo not given)	-3	-2	47*	-4	nt
O=C(C[C@@H]1CC[C@@H]2[C@H](COC[C@H](O)CN2C(=O)c2cccnc2)O1)NCc1ccc(Cl)cc1	-6	94*	0	11	16
COc1ccc(NC(=O)CSc2ncnc3c2sc2ccccc23)c(OC)c1	nt	nt	nt	nt	58*
COc1ccc2c3c([nH]c2c1)[C@H](CO)N(C(C)=O)CC31CN(Cc2cc(-c3ccccc3)on2)C1	0	-8	26*	-15	4
CCOC(=O)NCc1ccc2[nH]c(C)cc2c1	3	13	-3	-12	-2
CCCCc1nc(N)c(C#N)c(-c2ccco2)c1CCC	0	2	-10	-20	62*
COc1ccc(-c2cc(NC=O)c3ncc(-c4ccc(OC)c(OC)c4)n3c2)cc1	-4	-8	4	-23	52*
COc1ccccc1NC(=O)N1CC[C@@H]2[C@H]1c1cc(-c3ccc(F)cc3)ccc1N(C)[C@H]2CO	0	2	6	30	10
CN1CCC(N(C)S(=O)(=O)c2ccc(NC(=O)COc3ccc(Br)cc3Cl)cc2)CC1	-2	-5	8	4	11
SMILES	ERAP1 HTS inh	S100A4 inh HTS	AF4-AF9 inh	RAD52 inh	INS-1E GSIS act
O=C(c1ccccc1)c1ccccc1N1C(=O)C=CC1=O	nt	0	6	-14	192*
O=C(Nc1ccc(S(=O)(=O)N2CCOCC2)cc1)c1ccc(=O)[nH]c1	nt	1	-3	-10	43*
COc1ccc(C(=O)c2cc(OC)c(OC)c(OC)c2)cc1OC	2	-5	3	-6	nt
COC(=O)[C@]1(Cc2ccccc2)N[C@H](CN(C)C(=O)Nc2ccc(C)cc2)[C@@H]2C(=O)N(C)C(=O)[C@@H]21	-3	-1	1	4	65*
Cc1cccc(C)c1NC(=O)c1csc([C@@H]2O[C@H](CO)[C@H](O)[C@H](O)[C@H]2O)n1	0	-2	2	-11	53*
COc1ccc(C#Cc2ccc([C@H]3[C@H](CO)N4CCCCN(C)C[C@@H]34)cc2)cc1	0	-17	5	63*	3
CC(=O)N/C(N)=N/c1nc(=O)c2ccccc2s1	nt	-2	-5	-7	nt
CC(=O)N1CCCCN2[C@H](CO)[C@@H](c3ccc(C#Cc4ccccc4F)cc3)[C@H]2C1	-1	-3	3	12	-3
COc1cccc(NC(=O)N(C)C[C@H]2OCc3ccccc3-c3ccccc3C(=O)N([C@@H](C)CO)C[C@@H]2C)c1	nt	nt	nt	nt	-5
COc1ccccc1N1CCN(Cc2cn[nH]c2-c2ccc(F)cc2)CC1	-5	3	53*	-4	0
CCN1CCN(Cc2ccc(NC(=O)c3ccc(C)c(NC(=O)c4nccn4C)c3)cc2C(F)(F)F)CC1	nt	0	4	6	0
Cc1ccccc1S(=O)(=O)N1C[C@@H]2N[C@H](C1)C2c1ccc(-c2ccc(C(=O)N(C)C)cc2)cc1 (stereo not given in full)	nt	-16	5	39	9
C[C@H]1CCCCO[C@H](CN(C)Cc2ccc3c(c2)OCO3)[C@@H](C)CN([C@@H](C)CO)C(=O)c2cc(NC(=O)Nc3ccccc3)ccc2O1	0	-2	12	56*	-38
CNC[C@H]1OCCCC[C@H](C)Oc2ccc(NC(=O)C3CCCCC3)cc2C(=O)N([C@@H](C)CO)C[C@@H]1C	0	-17	1	-245	-2
CN1/C(=C\C=C(/C#N)C(=O)Nc2ccc(Cl)cc2)C(C)(C)c2ccccc21	nt	nt	nt	nt	5
O=S(=O)(c1cccs1)N1CCCCN2[C@H](CO)[C@H](c3ccc(C4=CCCCC4)cc3)[C@H]2C1	3	-5	-4	57*	nt
NC(=O)C1CCN(c2nc(-c3ccccc3)nc3ccccc23)CC1	nt	nt	nt	nt	58*
CCCc1cc(NCC2CCCO2)n2c(nc3ccccc32)c1C#N (stereo not given)	nt	nt	nt	nt	57*
CCCCc1c(-c2ccccc2OC)ncn1CCc1ccccc1	3	-6	15	11	46*

High-throughput results deposited in PubChem by Broad Institute.
